According to ChEMBL document CHEMBL1152931, “Glycogen phosphorylase inhibitory effects of 2-oxo-1,2-dihydropyridin-3-yl amide derivatives” (Bioorg Med Chem, 2009):

target: T1, Glycogen phosphorylase, muscle form (Oryctolagus cuniculus, UniProt P00489); assay: Inhibition of rabbit muscle glycogen phosphorylase; details: not given
T1 sequence (P00489 whole entry): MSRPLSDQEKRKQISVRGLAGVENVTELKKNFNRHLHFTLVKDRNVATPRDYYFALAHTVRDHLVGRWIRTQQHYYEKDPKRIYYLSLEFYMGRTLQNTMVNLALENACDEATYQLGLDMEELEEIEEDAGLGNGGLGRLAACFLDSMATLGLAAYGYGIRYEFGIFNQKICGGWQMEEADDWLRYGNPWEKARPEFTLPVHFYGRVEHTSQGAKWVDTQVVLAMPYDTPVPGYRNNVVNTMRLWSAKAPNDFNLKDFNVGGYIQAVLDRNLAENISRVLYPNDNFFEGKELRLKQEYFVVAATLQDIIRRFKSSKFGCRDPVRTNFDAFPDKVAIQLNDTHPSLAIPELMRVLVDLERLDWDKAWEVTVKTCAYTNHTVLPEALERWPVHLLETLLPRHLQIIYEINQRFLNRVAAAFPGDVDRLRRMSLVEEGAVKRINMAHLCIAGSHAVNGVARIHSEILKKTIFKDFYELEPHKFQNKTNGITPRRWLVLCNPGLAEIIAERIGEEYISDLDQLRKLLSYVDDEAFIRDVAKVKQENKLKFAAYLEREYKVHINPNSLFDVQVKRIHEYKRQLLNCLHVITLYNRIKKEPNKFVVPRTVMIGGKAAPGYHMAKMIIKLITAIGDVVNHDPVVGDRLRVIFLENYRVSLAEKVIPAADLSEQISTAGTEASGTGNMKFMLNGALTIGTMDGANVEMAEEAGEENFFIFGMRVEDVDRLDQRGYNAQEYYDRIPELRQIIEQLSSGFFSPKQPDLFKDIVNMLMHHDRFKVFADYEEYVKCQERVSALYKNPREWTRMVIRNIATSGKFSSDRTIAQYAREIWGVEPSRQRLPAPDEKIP

SMILES | IC50 [µM]
O=C(Cn1cccc(NCc2ccccc2)c1=O)NCc1ccc(Cl)c(Cl)c1 | 6.3
CCCNc1cccn(CC(=O)NCc2ccc(Cl)c(Cl)c2)c1=O | 1770
CCCNc1cccn(CC(=O)NCc2ccccc2)c1=O | 343
COc1ccccc1CNC(=O)Cn1cccc(NCc2ccccc2)c1=O | 308
CC(=O)Nc1cccn(CC(=O)NCc2ccc(Cl)c(Cl)c2)c1=O | 372
O=C(Cn1cccc(NCc2ccccc2)c1=O)NCc1ccccc1 | 34.2
O=C(Cn1cccc(NCc2ccccc2)c1=O)N[C@H](CO)c1ccccc1 | 120
O=C(Cn1cccc(NCc2ccccc2)c1=O)NC1CCN(Cc2ccccc2)CC1 | 813
O=C(Cn1cccc(NC(=O)c2ccccc2)c1=O)NCc1ccc(Cl)c(Cl)c1 | 162

target: T2, Glycogen phosphorylase, muscle form (Oryctolagus cuniculus) (UniProt P00489); details: 111 uM
T2 sequence (whole entry): T1 sequence (P00489 whole entry)

SMILES | inhibition [%]
O=C(Cn1cccc(NCc2ccccc2)c1=O)NCc1ccccc1 | 96

target: T2, Glycogen phosphorylase, muscle form (Oryctolagus cuniculus); assay: Inhibition of rabbit muscle glycogen phosphorylase at 222 uM; details: not given
Procedure, shortened: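 Rabbit muscle glycogen phosphorylase a at 0.475 µg/mL, assayed in the glycogen-synthesis direction. Run 30 min at 22 °C. Compounds added in 14% DMSO. Released phosphate read at 620 nm by malachite green/ammonium molybdate in 1 M HCl. Duplicates on two occasions, averaged.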

SMILES | inhibition [%]
CCCNC(=O)Cn1cccc(NC(C)=O)c1=O | < 20
CCCCNC(=O)Cn1cccc(NC(=O)c2ccccc2)c1=O | < 20
CCCNc1cccn(CC(=O)OCC)c1=O | < 20
COCCCNC(=O)Cn1cccc(NC(=O)c2ccccc2)c1=O | < 20
O=C(Cn1cccc(NCc2ccccc2)c1=O)NCc1ccc(Cl)c(Cl)c1 | 94
CCCNC(=O)Cn1cccc(NC(=O)c2ccccc2)c1=O | < 20
O=C(Cn1cccc(NC(=O)c2ccccc2)c1=O)NC1CCN(Cc2ccccc2)CC1 | < 20
O=C(Cn1cccc(NC(=O)c2ccccc2)c1=O)NCc1ccccc1 | < 20
CCOC(=O)Cn1cccc(NC(C)=O)c1=O | < 20
O=C(Cn1cccc(NCc2ccccc2)c1=O)N1CCCC1 | < 20
CCCNc1cccn(CC(=O)NCc2ccc(Cl)c(Cl)c2)c1=O | 40
CCCNc1cccn(CC(=O)NCc2ccccc2)c1=O | 80
O=C(Cn1cccc(NC(=O)c2ccccc2)c1=O)NCCN1CCCCC1 | < 20
O=C(Cn1cccc(NC(=O)c2ccccc2)c1=O)N[C@H](CO)c1ccccc1 | < 20
CC(=O)Nc1cccn(CC(=O)N2CCCC2)c1=O | < 20
O=C(Cn1cccc(NC(=O)c2ccccc2)c1=O)NCCCN1CCOCC1 | < 20
CC(C)NC(=O)Cn1cccc(NC(=O)c2ccccc2)c1=O | < 20
COc1ccccc1CNC(=O)Cn1cccc(NCc2ccccc2)c1=O | 38
CC(=O)Nc1cccn(CC(=O)NCc2ccc(Cl)c(Cl)c2)c1=O | 45
O=C(Nc1cccn(CC(=O)N2CCOCC2)c1=O)c1ccccc1 | < 20
O=C(Cn1cccc(NCc2ccccc2)c1=O)N[C@H](CO)c1ccccc1 | 40
CC(=O)Nc1cccn(CC(=O)NCc2ccccc2)c1=O | < 20
NS(=O)(=O)c1ccc(CCNC(=O)Cn2cccc(NC(=O)c3ccccc3)c2=O)cc1 | < 20
CCCNC(=O)Cn1cccc(NCc2ccccc2)c1=O | < 20

SMILES | inhibition [%]
CCCNc1cccn(CC(=O)N2CCCC2)c1=O | < 20
O=C(Cn1cccc(NC(=O)c2ccccc2)c1=O)N[C@@H](CO)Cc1ccccc1 | < 20
CC(C)CNC(=O)Cn1cccc(NC(=O)c2ccccc2)c1=O | < 20
O=C(Cn1cccc(NC(=O)c2ccccc2)c1=O)N[C@H](CO)Cc1ccccc1 | < 20
CCOC(=O)Cn1cccc(NCc2ccccc2)c1=O | < 20
CCNC(=O)Cn1cccc(NC(=O)c2ccccc2)c1=O | < 20
CC(=O)Nc1cccn(CC(=O)NC2CCCCC2)c1=O | < 20
O=C(Cn1cccc(NCc2ccccc2)c1=O)NC1CCN(Cc2ccccc2)CC1 | 45
O=C(Cn1cccc(NCc2ccccc2)c1=O)NCc1ccccn1 | < 20
O=C(Cn1cccc(NC(=O)c2ccccc2)c1=O)NCCO | < 20
O=C(Cn1cccc(NC(=O)c2ccccc2)c1=O)NCc1ccccn1 | < 20
CCCNC(=O)Cn1cccc(NCCC)c1=O | < 20
O=C(Cn1cccc(NC(=O)c2ccccc2)c1=O)NCc1ccc(Cl)c(Cl)c1 | 45
O=C(Cn1cccc(NCc2ccccc2)c1=O)N[C@H](CO)Cc1ccccc1 | 94
NCCNC(=O)Cn1cccc(NC(=O)c2ccccc2)c1=O | < 20
CC(=O)Nc1cccn(CC(=O)NC(C)C)c1=O | < 20
CCOC(=O)Cn1cccc(NC(=O)c2ccccc2)c1=O | < 20
CC(C)NC(=O)Cn1cccc(NCc2ccccc2)c1=O | < 20
O=C(Nc1cccn(CC(=O)N2CCCCC2)c1=O)c1ccccc1 | < 20
CC(C)(CO)NC(=O)Cn1cccc(NC(=O)c2ccccc2)c1=O | < 20
O=C(Cn1cccc(NC(=O)c2ccccc2)c1=O)NN1CCOCC1 | < 20
O=C(Nc1cccn(CC(=O)N2CCCC2)c1=O)c1ccccc1 | < 20
CC(=O)Nc1cccn(CC(=O)NCCO)c1=O | < 20
